SENP8 block-1 – inhibitors of human SENP8 protease. purified SENP8, Z-RLRGG-aminoluciferin cleavage, luminescence. 330,000 tested, 1.2% active. Q96LD8. AID 2540. inhibition, % at 10 µM; in the data active means inhibition above about 50%
SENP6 block – blocks the human protease SENP6; Q9GZR1; Recombinant SENP6 catalytic domain, aminoluciferin luminescence; inhibition, % at 10 µM; 330,000 tested, 1.8% active; AID 2599;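 active means inhibition above about 50% at the single tested dose, limit read from the data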;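 further: plate controls were DMSO wells with enzyme for no effect and DMSO wells lacking enzyme for full effect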
Apaf-1 inh – blocks human Apaf-1 apoptosome activity. inhibition, % at 20 µM. 330,000 tested, 0.71% active. reconstituted apoptosome caspase-3 activity, DEVD-Rh110 fluorescence. AID 489030; active means inhibition of at least 40% at 20 µM;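 further: plate controls were DMSO wells for no effect and DEVD-CHO caspase inhibitor wells for full effect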
Target sequence (O14727 whole entry, looked up): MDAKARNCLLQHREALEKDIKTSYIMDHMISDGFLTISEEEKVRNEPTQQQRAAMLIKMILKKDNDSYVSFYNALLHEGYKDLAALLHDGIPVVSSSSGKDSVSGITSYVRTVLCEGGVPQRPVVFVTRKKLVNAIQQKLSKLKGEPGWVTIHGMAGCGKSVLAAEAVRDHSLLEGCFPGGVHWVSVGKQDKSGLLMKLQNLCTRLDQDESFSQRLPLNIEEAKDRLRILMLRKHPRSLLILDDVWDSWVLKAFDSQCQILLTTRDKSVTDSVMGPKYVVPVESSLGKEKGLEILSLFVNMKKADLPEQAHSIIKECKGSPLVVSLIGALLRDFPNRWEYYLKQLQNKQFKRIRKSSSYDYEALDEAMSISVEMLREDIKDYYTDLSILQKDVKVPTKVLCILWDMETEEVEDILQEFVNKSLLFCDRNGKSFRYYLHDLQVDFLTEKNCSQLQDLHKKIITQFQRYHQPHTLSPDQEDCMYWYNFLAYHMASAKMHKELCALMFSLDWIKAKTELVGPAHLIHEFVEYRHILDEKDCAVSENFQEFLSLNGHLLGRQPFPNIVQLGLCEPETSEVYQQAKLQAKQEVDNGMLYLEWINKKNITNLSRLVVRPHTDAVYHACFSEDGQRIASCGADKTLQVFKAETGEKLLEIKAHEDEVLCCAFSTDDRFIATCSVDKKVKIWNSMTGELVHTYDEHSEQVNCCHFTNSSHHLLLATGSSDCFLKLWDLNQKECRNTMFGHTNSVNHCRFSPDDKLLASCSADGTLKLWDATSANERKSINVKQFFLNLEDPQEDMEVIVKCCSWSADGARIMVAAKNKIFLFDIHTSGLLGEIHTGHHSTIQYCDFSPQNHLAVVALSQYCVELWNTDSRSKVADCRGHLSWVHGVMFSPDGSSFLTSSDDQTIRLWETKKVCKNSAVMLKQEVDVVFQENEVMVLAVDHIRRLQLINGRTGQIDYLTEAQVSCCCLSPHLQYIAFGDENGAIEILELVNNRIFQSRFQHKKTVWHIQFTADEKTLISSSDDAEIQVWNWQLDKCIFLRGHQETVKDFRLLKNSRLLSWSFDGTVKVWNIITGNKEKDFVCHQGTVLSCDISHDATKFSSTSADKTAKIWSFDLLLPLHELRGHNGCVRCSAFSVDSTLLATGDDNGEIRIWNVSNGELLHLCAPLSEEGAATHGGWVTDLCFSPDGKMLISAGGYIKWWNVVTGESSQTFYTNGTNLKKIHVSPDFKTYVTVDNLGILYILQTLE
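detection = Rh110 fluorescence intensity | test system = biochemical Apaf-1 apoptosome reconstitution | also added = cytochrome c and DEVD-Rh110 substrate | schedule = 30 min plus 50 min, RT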
SENP7 inh – SENP7 protease inhibition; 330,000 tested, 1.5% active; recombinant SENP7, Z-RLRGG-aminoluciferin luminescence, 40 min; Q9BQF6; inhibition, % at 5 µM;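 active means inhibition above about 50% at the single test dose, limit read from the data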;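 further: plate controls were DMSO with enzyme for no effect and no enzyme buffer wells for full effect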
SENP1 inh – inhibitors of human SENP1 SUMO protease catalytic domain; Q9P0U3; recombinant SENP1 catalytic domain, CyPet-SUMO1-YPet FRET cleavage; inhibition, % at 10 µM; 360,000 tested, 0.21% active;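 active means inhibition at least 30% at 10 µM, raw YFP signal under a set limit, fluorescence ratio 0.5 to 1.5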;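 further: 0% = enzyme with DMSO and 100% = no enzyme wells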
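material = recombinant human SENP1 catalytic domain, His6-tagged | quantity = 20 pM enzyme | reagent = 25 nM SUMO1 FRET substrate | compound dosing = 10 µM single point, 0.5% DMSO | timing = 50 min enzyme reaction, room temperature, light-protected | detection = FRET, CFP and YFP emission | control set = no-enzyme low, enzyme-DMSO high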
SENP8 block-2 – SENP8 (human) protease inhibition | Q96LD8 | recombinant SENP8, Nedd8 substrate fluorescence | inhibition, % at 20 µM | 360,000 tested, 0.64% active; in the data active means inhibition mostly above about 40%, no sharp cut-off; inactive means mostly below about 27%
SENP8 conf – confirmation of human SENP8 protease inhibitors. shares compounds with SENP7 inh. Recombinant SENP8, Z-RLRGG-aminoluciferin luminescence, 60 min. inhibition, % at 12.5 µM. 6,200 tested, 40% active. AID 488912;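 active means mean inhibition across replicates above about 50%, limit read from the data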
SENP6 conf – human SENP6 inhibition, confirmed; recombinant SENP6, Z-RLRGG-aminoluciferin luminescence; shares compounds with SENP7 inh; 6,200 tested, 58% active; inhibition, % at 12.5 µM
SENP7 conf – confirmation of human SENP7 protease inhibitors; shares compounds with SENP7 inh; recombinant SENP7, Z-RLRGG-aminoluciferin luminescence, 40 min; inhibition, % at 12.5 µM; 6,200 tested, 69% active
Casp3 select – caspase-3 inhibition (SENP selectivity assay) | inhibition, % at 12.5 µM | purified caspase-3, Z-DEVD-aminoluciferin luminescence, 60 min | 6,200 tested, 60% active | AID 488918 | shares compounds with SENP7 inh;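 active means mean inhibition above about 50%, limit read from the data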;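 further: plate controls were enzyme with DMSO for no effect and wells without caspase-3 for full effect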
Luc interf – counter-screen for SENP inhibitors: luminescence interference; shares compounds with SENP7 inh; AID 488919; inhibition, % at 12.5 µM; Pre-incubated SENP8/Z-RLRGG-aminoluciferin, luciferase luminescence interference; 6,200 tested, 39% active;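 active means mean inhibition above about 50% when retested at one dose, limit read from the data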;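 further: plate controls were DMSO wells with completed reaction for no effect and substrate without enzyme for full effect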
Numbers without * were called inactive. An excerpt weighted towards active compounds, which were near 2.9% of everything screened.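 How the source made its calls, unless noted: active means mean inhibition above about 50% in the one-dose retest (limit read from the data); inactive means the rest.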

Cc1cnc(C(=O)Nc2ccc(F)cc2)cn1 was read as SENP8 block-1 31, SENP6 block 61*, Apaf-1 inh -9, SENP7 inh 58*, SENP1 inh 1, SENP8 block-2 10, SENP8 conf 36, SENP6 conf 38, SENP7 conf 74*, Casp3 select 81* and Luc interf 27.
COc1ccc(C(=O)OCC(=O)NCCc2ccc(F)cc2)cc1S(=O)(=O)N1CCOCC1 was read as SENP8 block-1 14, SENP6 block -6, Apaf-1 inh -8, SENP7 inh -6, SENP1 inh 0 and SENP8 block-2 10.
Screening CC1CCCN(C(=O)CCNS(=O)(=O)c2ccc3c(c2)oc(=O)n3C)C1 (stereo unspecified) returned SENP8 block-1 -5, SENP6 block 1, Apaf-1 inh -11, SENP7 inh 3, SENP1 inh -1 and SENP8 block-2 7.
Screening COc1cccc(NC(=O)c2ccc3nsnc3c2)c1 returned SENP8 block-1 43, SENP6 block 63*, Apaf-1 inh -1, SENP7 inh 60*, SENP1 inh 0, SENP8 block-2 -13, SENP8 conf 58*, SENP6 conf 56*, SENP7 conf 85*, Casp3 select 80* and Luc interf 71*.
Screening CC(C)(C)c1cc(NC(=O)c2ccco2)no1 returned SENP8 block-1 32, SENP6 block 67*, Apaf-1 inh 6, SENP7 inh 71*, SENP1 inh 1, SENP8 block-2 9, SENP8 conf 53*, SENP6 conf 57*, SENP7 conf 86*, Casp3 select 83* and Luc interf 56*.
`O=C(O)CSc1nc2c(cnn2-c2ccccc2)c(=O)n1-c1ccc(Br)cc1` gave SENP8 block-1 41, SENP6 block 56*, Apaf-1 inh 5, SENP7 inh 3, SENP1 inh 0, SENP8 block-2 19, SENP8 conf 40, SENP6 conf 37, SENP7 conf 24, Casp3 select 10 and Luc interf 60*.
Screening COc1ccc2c(c1)C1OCCC1C(c1ccco1)N2 (stereo unspecified) returned SENP8 block-1 56*, SENP6 block -3, Apaf-1 inh -12, SENP7 inh 42, SENP1 inh -8, SENP8 block-2 -460, SENP8 conf 64*, SENP6 conf 64*, SENP7 conf 91*, Casp3 select 88* and Luc interf 75*.
For C/C(=N\NC(=O)c1ccccc1O)C1C(=O)c2ccccc2C1=O the results were SENP8 block-1 93*, SENP6 block 94*, Apaf-1 inh 26, SENP7 inh 87*, SENP1 inh 10, SENP8 block-2 36, SENP8 conf 98*, SENP6 conf 98*, SENP7 conf 102*, Casp3 select 89* and Luc interf 74*.
O=c1c2ccccc2c(C=NCCCN2CCOCC2)c(O)n1Cc1ccccc1 was read as SENP8 block-1 -2, SENP6 block 20, Apaf-1 inh 19, SENP7 inh 6, SENP1 inh 0 and SENP8 block-2 29.
Screening O=C(C(=O)N1CCC(c2ccccc2)CC1)c1ccc(F)c(F)c1 returned SENP1 inh 2 and SENP8 block-2 12.
CCC1Cc2[nH][nH]c(=O)c2C(CC)O1 (stereo unspecified) was read as SENP1 inh 2 and SENP8 block-2 19.
Screening CCCN(C(=O)CCOc1ccc(C(C)(C)C)cc1)c1c(N)n(Cc2ccccc2)c(=O)[nH]c1=O returned SENP8 block-1 -1, SENP6 block -10, Apaf-1 inh 7, SENP7 inh -20, SENP1 inh 0 and SENP8 block-2 3.
For CCCCOC(=O)Nc1ccc2c(C)cc(=O)oc2c1 the results were SENP8 block-1 35, SENP6 block -34, Apaf-1 inh 8, SENP7 inh 62*, SENP1 inh 3, SENP8 block-2 -294, SENP8 conf 3, SENP6 conf 3, SENP7 conf 50*, Casp3 select 48 and Luc interf 15.
`Cc1nn(-c2ccccc2)c(Cl)c1/C=N/O` gave SENP8 block-1 -4, SENP6 block -11, Apaf-1 inh -9, SENP7 inh 6, SENP1 inh 2 and SENP8 block-2 -1.
COC(=O)C1(CCSC)NC(c2ccccc2F)C2C(=O)N(c3ccc4c(c3)OCCO4)C(=O)C21 (stereo unspecified) was read as SENP8 block-1 -2, SENP6 block 17, Apaf-1 inh -1, SENP7 inh 4, SENP1 inh 2 and SENP8 block-2 12.
For Cn1c(=O)[nH]c2nnc(-c3ccc(Cl)c(Cl)c3)nc2c1=O the results were SENP8 block-1 97*, SENP6 block 96*, Apaf-1 inh 15, SENP7 inh 97*, SENP1 inh 9, SENP8 block-2 12, SENP8 conf 56*, SENP6 conf 80*, SENP7 conf 53*, Casp3 select 91* and Luc interf 16.
COc1ccc(C(=O)NCC(=O)N/N=C/c2ccco2)cc1OC was read as SENP8 block-1 -10, SENP6 block 101*, Apaf-1 inh 4, SENP7 inh -7, SENP1 inh -1, SENP8 block-2 14, SENP8 conf 7, SENP6 conf 7, SENP7 conf 14, Casp3 select 7 and Luc interf 7.
COC(=O)c1c(N)n(CCCN2CCOCC2)c2nc3ccccc3nc12 was read as SENP8 block-1 2, SENP6 block 7, Apaf-1 inh -72, SENP7 inh 7, SENP1 inh -60 and SENP8 block-2 -322.
NC1=CC(=O)c2cccc3cccc1c23 was read as SENP8 block-1 5, SENP6 block -3, Apaf-1 inh 8 and SENP7 inh 12.
